Measurements: ChEMBL document CHEMBL4689842, “EUbOPEN Chemogenomics Library wave 1” (2021)
Several values for one entry are separate records, joined by “and”; a condition that tells them apart may be missing. Equal values may be shown once.

Legend:
Format in all cases: toxicity, cell-based
Fibroblast [1] = assay: Multiplex assay against human fibroblast; settings: 10 µM, compound concentration 10 uM
Outline: (§1)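 Live cells were stained at seeding with Hoechst33342, BioTracker Green Microtubule Cytoskeleton Dye, MitoTracker Red and Annexin V Alexa Fluor 680, then imaged on a CQ1 microscope at 37°C and 5% CO2 after compound addition. CellPathfinder machine-learning gating split cells into Hoechst high-intensity objects or normal cells. Normal cells were split into healthy, pyknosed or fragmented nuclei, and pyknosed cells into mitotic or apoptotic. Tubulin, mitochondrial-mass and membrane-permeability phenotypes are per cents of healthy-nucleus cells.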

HEK-293T [2] = assay: Multiplex assay against HEK293T; settings: human, 10 µM, compound concentration 10 uM; outline: as §1
U2OS [3] = assay: Multiplex assay against U2OS; settings: human, 10 µM, compound concentration 10 uM; outline: as §1
HEK-293T [4] = assay: Incucyte cell viability with HEK293T; settings: human, 10 µM, compound concentration 10 uM; also: filed as whole numbers so only -1 and 0 and 1 occur
Fibroblast [5] = assay: Incucyte cell viability with human fibroblast; settings: 10 µM, compound concentration 10 uM; also: filed as whole numbers so only -1 and 0 and 1 occur
U2OS [6] = assay: Incucyte cell viability with U2OS; settings: human, 10 µM, compound concentration 10 uM; also: filed as whole numbers so only -1 and 0 and 1 occur
[7] = 6 h, replicate number 1, timepoint 6 hours
[8] = 12 h, replicate number 1, timepoint 12 hours
[9] = 18 h, replicate number 1, timepoint 18 hours
[10] = 24 h, replicate number 1, timepoint 24 hours
[11] = 0 h, replicate number 1, timepoint 0 hours

SMILES: CCN1CCN(Cc2ccc(NC(=O)c3ccc(C)c(Oc4ccnc5[nH]ccc45)c3)cc2C(F)(F)F)CC1.Cl.Cl.Cl.O
- Population Apoptotic (%) (Fibroblast [1]; 12 h, replicate 1): 75% and 44%
- Population Fragmented Nuclei (%) (Fibroblast [1]; 12 h, replicate 1): 42% and 25%
- Population Healthy Nuclei (%) (Fibroblast [1]; 12 h, replicate 1): 42% and 50%
- Population Hoechst High Intensity Objects (%) (Fibroblast [1]; 12 h, replicate 1): 20%
- Population Membrane Permeable-Phenotype (%) (Fibroblast [1]; 12 h, replicate 1): 6% and 2%
- Population Mitochondria Different-Phenotype (%) (Fibroblast [1]; 12 h, replicate 1): 8%
- Population Mitotic Cells (%) (Fibroblast [1]; 12 h, replicate 1): 25% and 55%
- Population Normal (%) (Fibroblast [1]; 12 h, replicate 1): 79%
- Population Pyknosed Nuclei (%) (Fibroblast [1]; 12 h, replicate 1): 14% and 25%
- Population Tubulin-Different-Phenotype (%) (Fibroblast [1]; 12 h, replicate 1): 13% and 25%
- Total Cell Count (Fibroblast [1]; 12 h, replicate 1): 169 and 323
- Population Fragmented Nuclei (%) (Fibroblast [1]; 12 h, replicate 2): 74% and 45%
- Population Healthy Nuclei (%) (Fibroblast [1]; 12 h, replicate 2): 23% and 34%
- Population Hoechst High Intensity Objects (%) (Fibroblast [1]; 12 h, replicate 2): 36% and 41%
- Population Membrane Permeable-Phenotype (%) (Fibroblast [1]; 12 h, replicate 2): 18% and 0%
- Population Mitochondria Different-Phenotype (%) (Fibroblast [1]; 12 h, replicate 2): 0% and 12%
- Population Mitotic Cells (%) (Fibroblast [1]; 12 h, replicate 2): 100% and 44%
- Population Normal (%) (Fibroblast [1]; 12 h, replicate 2): 63% and 58%
- Population Tubulin-Different-Phenotype (%) (Fibroblast [1]; 12 h, replicate 2): 18% and 37%
- Total Cell Count (Fibroblast [1]; 12 h, replicate 2): 74 and 79
- Population Apoptotic (%) (Fibroblast [1]; 24 h, replicate 1): 76% and 41%
- Population Fragmented Nuclei (%) (Fibroblast [1]; 24 h, replicate 1): 45% and 29%
- Population Healthy Nuclei (%) (Fibroblast [1]; 24 h, replicate 1): 46%
- Population Hoechst High Intensity Objects (%) (Fibroblast [1]; 24 h, replicate 1): 23% and 52%
- Population Membrane Permeable-Phenotype (%) (Fibroblast [1]; 24 h, replicate 1): 5% and 2%
- Population Mitochondria Different-Phenotype (%) (Fibroblast [1]; 24 h, replicate 1): 13% and 14%
- Population Mitotic Cells (%) (Fibroblast [1]; 24 h, replicate 1): 23% and 58%
- Population Normal (%) (Fibroblast [1]; 24 h, replicate 1): 76% and 47%
- Population Pyknosed Nuclei (%) (Fibroblast [1]; 24 h, replicate 1): 8% and 23%
- Population Tubulin-Different-Phenotype (%) (Fibroblast [1]; 24 h, replicate 1): 20% and 32%
- Total Cell Count (Fibroblast [1]; 24 h, replicate 1): 210 and 306
- Population Apoptotic (%) (Fibroblast [1]; 24 h, replicate 2): 50% and 30%
- Population Fragmented Nuclei (%) (Fibroblast [1]; 24 h, replicate 2): 59% and 50%
- Population Healthy Nuclei (%) (Fibroblast [1]; 24 h, replicate 2): 36% and 19%
- Population Hoechst High Intensity Objects (%) (Fibroblast [1]; 24 h, replicate 2): 38% and 40%
- Population Mitotic Cells (%) (Fibroblast [1]; 24 h, replicate 2): 50% and 69%
- Population Normal (%) (Fibroblast [1]; 24 h, replicate 2): 61% and 60%
- Population Tubulin-Different-Phenotype (%) (Fibroblast [1]; 24 h, replicate 2): 41% and 50%
- Total Cell Count (Fibroblast [1]; 24 h, replicate 2): 76 and 70
- Population Apoptotic (%) (HEK-293T [2]; 12 h, replicate 1): 19% and 50%
- Population Fragmented Nuclei (%) (HEK-293T [2]; 12 h, replicate 1): 21% and 19%
- Population Healthy Nuclei (%) (HEK-293T [2]; 12 h, replicate 1): 47% and 20%
- Population Hoechst High Intensity Objects (%) (HEK-293T [2]; 12 h, replicate 1): 20% and 25%
- Population Membrane Permeable-Phenotype (%) (HEK-293T [2]; 12 h, replicate 1): 5% and 7%
- Population Mitotic Cells (%) (HEK-293T [2]; 12 h, replicate 1): 80% and 49%
- Population Normal (%) (HEK-293T [2]; 12 h, replicate 1): 79% and 74%
- Population Pyknosed Nuclei (%) (HEK-293T [2]; 12 h, replicate 1): 31% and 60%
- Total Cell Count (HEK-293T [2]; 12 h, replicate 1): 451 and 581
- Population Fragmented Nuclei (%) (HEK-293T [2]; 12 h, replicate 2): 3% and 6%
- Population Healthy Nuclei (%) (HEK-293T [2]; 12 h, replicate 2): 66% and 86%
- Population Hoechst High Intensity Objects (%) (HEK-293T [2]; 12 h, replicate 2): 5% and 2%
- Population Membrane Permeable-Phenotype (%) (HEK-293T [2]; 12 h, replicate 2): 2% and 1%
- Population Mitotic Cells (%) (HEK-293T [2]; 12 h, replicate 2): 47% and 87%
- Population Normal (%) (HEK-293T [2]; 12 h, replicate 2): 94% and 97%
- Total Cell Count (HEK-293T [2]; 12 h, replicate 2): 837 and 1347
- Population Fragmented Nuclei (%) (HEK-293T [2]; 24 h, replicate 1): 21% and 23%
- Population Healthy Nuclei (%) (HEK-293T [2]; 24 h, replicate 1): 25% and 58%
- Population Hoechst High Intensity Objects (%) (HEK-293T [2]; 24 h, replicate 1): 29% and 13%
- Population Membrane Permeable-Phenotype (%) (HEK-293T [2]; 24 h, replicate 1): 8% and 7%
- Population Normal (%) (HEK-293T [2]; 24 h, replicate 1): 70% and 86%
- Total Cell Count (HEK-293T [2]; 24 h, replicate 1): 528 and 497
- Population Healthy Nuclei (%) (HEK-293T [2]; 24 h, replicate 2): 71% and 83%
- Population Hoechst High Intensity Objects (%) (HEK-293T [2]; 24 h, replicate 2): 6% and 5%
- Population Membrane Permeable-Phenotype (%) (HEK-293T [2]; 24 h, replicate 2): 1% and 3%
- Population Mitotic Cells (%) (HEK-293T [2]; 24 h, replicate 2): 32% and 91%
- Population Normal (%) (HEK-293T [2]; 24 h, replicate 2): 93% and 94%
- Total Cell Count (HEK-293T [2]; 24 h, replicate 2): 779 and 2092
- Population Apoptotic (%) (U2OS [3]; 12 h, replicate 1): 66% and 38%
- Population Healthy Nuclei (%) (U2OS [3]; 12 h, replicate 1): 34% and 87%
- Population Hoechst High Intensity Objects (%) (U2OS [3]; 12 h, replicate 1): 7% and 4%
- Population Membrane Permeable-Phenotype (%) (U2OS [3]; 12 h, replicate 1): 18% and 17%
- Population Mitotic Cells (%) (U2OS [3]; 12 h, replicate 1): 33% and 61%
- Population Normal (%) (U2OS [3]; 12 h, replicate 1): 92% and 95%
- Total Cell Count (U2OS [3]; 12 h, replicate 1): 219 and 182
- Population Fragmented Nuclei (%) (U2OS [3]; 12 h, replicate 2): 17% and 9%
- Population Healthy Nuclei (%) (U2OS [3]; 12 h, replicate 2): 40% and 83%
- Population Hoechst High Intensity Objects (%) (U2OS [3]; 12 h, replicate 2): 14% and 11%
- Population Membrane Permeable-Phenotype (%) (U2OS [3]; 12 h, replicate 2): 20% and 10%
- Population Mitotic Cells (%) (U2OS [3]; 12 h, replicate 2): 30% and 87%
- Population Normal (%) (U2OS [3]; 12 h, replicate 2): 85% and 88%
- Population Pyknosed Nuclei (%) (U2OS [3]; 12 h, replicate 2): 42%
- Total Cell Count (U2OS [3]; 12 h, replicate 2): 113 and 91
- Population Apoptotic (%) (U2OS [3]; 24 h, replicate 1): 37%
- Population Normal (%) (U2OS [3]; 24 h, replicate 1): 79% and 98%
- Population Pyknosed Nuclei (%) (U2OS [3]; 24 h, replicate 1): 10%
- Population Tubulin-Different-Phenotype (%) (U2OS [3]; 24 h, replicate 1): 10%
- Total Cell Count (U2OS [3]; 24 h, replicate 1): 255 and 248
- Population Apoptotic (%) (U2OS [3]; 24 h, replicate 2): 90% and 58%
- Population Fragmented Nuclei (%) (U2OS [3]; 24 h, replicate 2): 16% and 11%
- Population Hoechst High Intensity Objects (%) (U2OS [3]; 24 h, replicate 2): 23% and 18%
- Population Normal (%) (U2OS [3]; 24 h, replicate 2): 76% and 81%
- Total Cell Count (U2OS [3]; 24 h, replicate 2): 133 and 117
- Growth Rate (HEK-293T [4]; 0 h, replicate number 2, timepoint 0 hours): 0
- Growth Rate (HEK-293T [4]; [7]): 0
- Growth Rate (HEK-293T [4]; [8]): 0
- Growth Rate (HEK-293T [4]; [9]): 0
- Growth Rate (HEK-293T [4]; [10]): 0
- Growth Rate (Fibroblast [5]; [11]): 0
- Growth Rate (Fibroblast [5]; [7]): 1
- Growth Rate (Fibroblast [5]; [8]): 0
- Growth Rate (Fibroblast [5]; [9]): 0
- Growth Rate (Fibroblast [5]; [10]): 0
- Growth Rate (U2OS [6]; [11]): 0
- Growth Rate (U2OS [6]; [7]): 0
- Growth Rate (U2OS [6]; 6 h, replicate number 2, timepoint 6 hours): 1
- Growth Rate (U2OS [6]; [8]): 0
- Growth Rate (U2OS [6]; [9]): 0
- Growth Rate (U2OS [6]; [10]): 0
